How the values were obtained:
Rattus norvegicus = organism: Rattus norvegicus; assay: In vitro uptake of compound by F98 glioma cells was determined by measuring cellular boron content using direct current plasma atomic emission spectroscopy (DCP-AES) after 24 hr incubation
[1] = Actual boron concentration in media was determined by using direct current plasma atomic emission spectroscopy (DCP-AES) after 24 hr incubation
[2] = Concentration required to produce a 50% reduction in the uptake of [3H]TdR, by F98 glioma cells; assay type: functional; details: Rattus norvegicus, F98, 24 h
Procedure, shortened: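 F98 rat glioma cells, 10 000/well, grown overnight at 37 °C in DMEM with 10% FBS, then 24 h with polyamine at 1–100 μM (0.1–10 μg/mL boron); medium replaced with compound-free medium, pulsed with 0.1 μCi [3H]TdR per well for 18–24 h, then harvested and counted. Six replicates per concentration; IC50 from cpm as % of untreated controls.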

Nucleic Acid = assay: Binding of compound to calf thymus DNA was determined by an ethidium bromide displacement assay; assay type: nucleic-acid assay, Bos taurus

SMILES	Concentration (Rattus norvegicus)	Cmedia [1]	IC50 [2] [µM]	IC50 (Nucleic Acid) [µM]
N[C@@H](Cc1ccc(B(O)O)cc1)C(=O)O	81 µg of B g-1	50 ug of B/ml		
NCCCCNCCCN [SPERMIDINE]			> 100	175
CCNCCCNCCCCNCCCNCC [BIS(ETHYL)SPERMINE]			> 100	
NCCCNCCCCNCCCN [SPERMINE]			> 100	17

Reference: ChEMBL document CHEMBL1130244, “Boron-containing polyamines as DNA targeting agents for neutron capture therapy of brain tumors: synthesis and biological evaluation” (J Med Chem, 1997)
